Results gathered from unrelated publications.
Compare with care: the assays were run in different laboratories.
Target: Serine/threonine-protein kinase OSR1 (OXSR1, Homo sapiens, UniProt O95747)

CCN1CCN(Cc2ccc(C(=O)Nc3ccc(C)c(Oc4ccc5c(c4)CC(=O)N5)c3)cc2C(F)(F)F)CC1  remaining binding (binding, competition with immobilised ligand; 1 µM): 97%
CN(c1nccc(-c2cnn3ncccc23)n1)C1CC1  remaining binding (binding; 1 µM): 100%
CS(=O)(=O)c1cc(C2(NC(=O)c3cncc4c3cnn4-c3ccc(F)cc3)CC2)ccn1  remaining binding (cell-free assay, competition with immobilised ligand; 1 µM): 85%
C[C@H]1CCN(c2nccc(-c3cnn4ncccc34)n2)C1  remaining binding (binding; 1 µM): 76%
O=C(Nc1c[nH]nc1C(=O)NC1CCNCC1)c1cc(F)cc(F)c1  remaining binding (binding, competition with immobilised ligand; 1 µM): 100%
O=S(=O)(NC1CCC(c2cc(F)ccc2F)(S(=O)(=O)c2ccc(Cl)cc2)CC1)C(F)(F)F (stereo not shown)  remaining binding (cell-free assay, competition with immobilised ligand; 1 µM): 91%
Cc1cnc(Nc2ccc(C(=O)N3CCC(N4CCCC4)CC3)cc2)nc1-c1cc2ccccc2s1  remaining binding (binding, competition with immobilised ligand; 1 µM): 81%
C[C@@H]1CN(c2cc(-c3nn(C)c4ccc(OC5(C)CC5)cc34)ncn2)C[C@H](C)O1  remaining binding (cell-free assay, competition with immobilised ligand; 1 µM): 93%
O=C(c1ccc(Nc2ncc(Cl)c(-c3ccc(Cl)s3)n2)cc1)N1CCC(N2CCCC2)CC1  remaining binding (binding, competition with immobilised ligand; 1 µM): 87%
CNC(=O)[C@@H]1CC[C@@H](n2c(-c3ccc4cnccc4c3)nc3ccc(C(=O)NCc4cccc(C(N)=O)c4)cc32)C1  remaining binding (binding, competition with immobilised ligand; 1 µM): 100%
CS(=O)(=O)N1CCCC(NC(=O)[C@H](CCC2CCCCC2)NC(=O)c2ccc(CNc3ncnc4c3nnn4-c3ccccc3)cc2)C1 (stereo partly shown)  remaining binding (cell-free assay, competition with immobilised ligand; 0.1 µM): 100%
CN(CCCC(F)(F)F)c1nccc(-c2cnn3ncccc23)n1  remaining binding (binding; 1 µM): 100%
C[C@H](c1cccc(C#N)c1)n1cc(Cl)cc(C(N)=O)c1=N  remaining binding (cell-free assay, competition with immobilised ligand; 1 µM): 81%
N[C@@H]1CCN(c2nccc(-c3cnn4ncccc34)n2)C1  remaining binding (binding; 1 µM): 100%
FC(F)(F)Oc1cccc(-c2cnc3ccc(-c4ccncc4)nn23)c1  remaining binding (cell-free assay, competition with immobilised ligand; 5 µM): 82%
CO[C@H]1CC[C@H](CNc2ccc(S(=O)(=O)NC(=O)c3ccc(N4CCN(CC5=C(c6ccc(Cl)cc6)CC(C)(C)CC5)CC4)cc3Oc3cnc4[nH]ccc4c3)cc2[N+](=O)[O-])CC1  remaining binding (cell-free assay, competition with immobilised ligand; 1 µM): 76%
c1cncc(-c2cccc(Nc3nccc(NC4CCCCC4)n3)c2)c1  remaining binding (binding, competition with immobilised ligand; 10 µM): 100%
O=C(Nc1cccnn1)N1CCC(=Cc2cccc(Oc3ccc(C(F)(F)F)cn3)c2)CC1  remaining binding (cell-free assay, competition with immobilised ligand; 1 µM): 100%
c1cnn2ncc(-c3ccnc(N4CCC45COC5)n3)c2c1  remaining binding (binding; 1 µM): 62%
O=C(c1ccc(Nc2ncc(Cl)c(-c3cc4ccccc4s3)n2)cc1)N1CCC(N2CCCC2)CC1  remaining binding (binding, competition with immobilised ligand; 1 µM): 74%
C=CC(=O)N1CCC(C(=O)NCC(=O)N2CCN(c3nc(-c4cnc(N)nc4C(F)F)nc(N4CCOCC4)n3)CC2)CC1  remaining binding (binding, competition with immobilised ligand; 1 µM): 100%
F[C@@H]1CCN(c2nccc(-c3cnn4ncccc34)n2)C1  remaining binding (binding; 1 µM): 100%
